Reference: ChEMBL document CHEMBL1137523, “Efficient one-pot synthesis of biologically active polysubstituted aromatic amines” (Bioorg Med Chem, 2007)
Converted amounts (≈) assume the structure as drawn. The source made the active and inactive calls. No cut-off for these calls is given here.

The compounds below were run on L929 (assay: Growth inhibition of mouse L929 cells after 5 days by MTT assay). Conditions: L929, 120 h.
Type: functional, cell-based
Outline: (§1)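 L-929 cells (DSMZ) were grown in DME with 10% newborn calf serum at 37 °C, 10% CO2, in humid air. In microtiter plates, a suspension of 50,000 cells/mL was added to a serial dilution of inhibitor (2:1 cell suspension to dilution). Metabolic activity per well was read by MTT after 5 days.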

Structure (SMILES)	IC50
O=[N+]([O-])c1cc(O)ccc1NCc1ccccc1	9 µg/mL (≈ 36.8 µM)
COc1ccc(N(CC(C)C)CC(C)C)cc1	25 µg/mL (≈ 106 µM)
c1ccc(CNc2ccccn2)cc1	35 µg/mL (≈ 190 µM)
COc1ccc(CNc2ccc(O)c([N+](=O)[O-])c2)cc1	20 µg/mL (≈ 72.9 µM)
Cc1ccc(NCc2ccccc2)cc1 [N-BENZYL-4-METHYLANILINE]	> 40 µg/mL
O=C(O)Cc1ccc(NCc2ccccc2)cc1	> 40 µg/mL
CCCCCCCCCNc1ccc(OC)cc1	12 µg/mL (≈ 48.1 µM)
COc1ccc(N(Cc2ccc([N+](=O)[O-])cc2)Cc2ccccc2OC)cc1	> 40 µg/mL
COc1ccc(NC(C)c2ccsc2)cc1 (stereo unspecified)	30 µg/mL (≈ 129 µM)
COc1ccc(N(Cc2ccccc2)Cc2ccccc2)cc1	12 µg/mL (≈ 39.6 µM)
COc1ccc(N(Cc2ccccc2)Cc2ccc([N+](=O)[O-])cc2)cc1	> 40 µg/mL
Cc1ccc(N(Cc2ccccc2)CC(C)C)cc1	5 µg/mL (≈ 19.7 µM)
COc1ccc(N(Cc2ccccc2OC)CC(C)C)cc1	15 µg/mL (≈ 50.1 µM)
CCCCCCCCCN(CC(C)C)c1ccc(OC)cc1	20 µg/mL (≈ 65.5 µM)
COc1ccc(NCc2ccccc2OC)cc1	25 µg/mL (≈ 103 µM)
COc1ccc(NCc2ccc([N+](=O)[O-])cc2)cc1	> 40 µg/mL
COc1ccc(N(Cc2ccccc2)Cc2ccccc2OC)cc1	> 40 µg/mL
COc1ccc(NC(C)c2ccco2)cc1 (stereo unspecified)	40 µg/mL (≈ 184 µM)
COc1ccc(NCC(C)C)cc1	> 40 µg/mL
Cc1ccc(N(CC(C)C)CC(C)C)cc1	13 µg/mL (≈ 59.3 µM)
COc1ccc(N(Cc2ccccc2)CC(C)C)cc1	10 µg/mL (≈ 37.1 µM)
COc1ccc(NC(C)c2ccccc2)cc1 (stereo unspecified)	30 µg/mL (≈ 132 µM)
COc1ccc(N(Cc2ccc([N+](=O)[O-])cc2)CC(C)C)cc1	> 40 µg/mL
CC(=O)c1ccc(NCc2ccccc2)cc1	22 µg/mL (≈ 97.7 µM)
Cc1ccc(N(Cc2ccccc2)Cc2ccccc2)cc1	11 µg/mL (≈ 38.3 µM)

The compounds below were run on L929 (assay: Growth inhibition of mouse L929 cells below 40 ug/mL after 5 days by MTT assay). Conditions: not given.
Type: functional, cell-based
Outline: as §1

Structure (SMILES)	Activity
Cc1ccc(NCc2ccccc2)cc1 [N-BENZYL-4-METHYLANILINE]	inactive
COc1ccc(N(Cc2ccccc2)Cc2ccccc2OC)cc1	inactive
COc1ccc(NCC(C)C)cc1	inactive
COc1ccc(N(Cc2ccc([N+](=O)[O-])cc2)CC(C)C)cc1	inactive

What follows are compounds tested on Potorous tridactylus (assay: Effect on cell morphology in PtK2 potoroo cells assessed as changes in morphology at 50 ug/mL after 18 hrs). Conditions: not given.

Structure (SMILES)	Activity
O=[N+]([O-])c1cc(O)ccc1NCc1ccccc1	Active
Cc1ccc(N(Cc2ccccc2)CC(C)C)cc1	Active
